# According to ChEMBL document CHEMBL1131620, “Identification of novel ligands for the gabapentin binding site on the alpha2delta subunit of a calcium channel and their evaluation as anticonvulsant agents” (J Med Chem, 1998):
# Assay: Inhibition of specific binding of [3H]gabapentin to Gabapentin binding sites located on the alpha-2-delta subunit of calcium channel.
# Set-up: species or system Oryctolagus cuniculus
# Summary of the method: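 [3H]Gabapentin displacement from gabapentin sites on the calcium channel α2δ subunit. IC50 (nM) is the concentration giving half-maximal inhibition of specific radioligand binding.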
row,Structure (SMILES),IC50 [nM]
1,NCC1(CC(=O)O)CCCCC1C1CCCCC1 (configuration not stated),> 10000
2,COC1CCCCC1(CN)CC(=O)O (configuration not stated),> 10000
3,NCC1(CC(=O)O)CCCC(c2ccccc2)C1 (configuration not stated),> 10000
4,CCCC1CCCC(CN)(CC(=O)O)C1 (configuration not stated),3300
5,C[C@H]1CC[C@@](CN)(CC(=O)O)CC1,440
6,CC1(C)CCCC(CN)(CC(=O)O)C1 (configuration not stated),880
7,CC[C@H]1CC[C@@](CN)(CC(=O)O)CC1,700
8,CCC1CCCC(CN)(CC(=O)O)C1 (configuration not stated),280
9,CC1(C)CC(C)(C)CC(CN)(CC(=O)O)C1,> 10000
10,NC[C@]1(CC(=O)O)CC[C@@H](c2ccccc2)CC1,> 10000
11,C[C@H]1CC[C@](CN)(CC(=O)O)CC1,> 10000
12,CC(C)C1CCCC(CN)(CC(=O)O)C1 (configuration not stated),6270
13,NCC1(CC(=O)O)CCOCC1,2380
14,CC1CCCC(CN)(CC(=O)O)C1 (configuration not stated),> 10000
15,NCC1(CC(=O)O)CCSCC1,385
16,CC1(C)CCC(CN)(CC(=O)O)CC1,1310
17,C[C@@H]1CCC[C@@](CN)(CC(=O)O)C1,42
18,C[C@H]1CCC[C@](CN)(CC(=O)O)C1,73
19,NCC1(CC(=O)O)CCNCC1,> 10000
20,C[C@@H]1C[C@H](C)CC(CN)(CC(=O)O)C1 (stereo in doubt; 27),140
21,C[C@@H]1C[C@H](C)CC(CN)(CC(=O)O)C1 (stereo in doubt; 28),> 10000
